Experiments:
[1] = compound: COC1=C(OC)/C(=C/Cn2cnc3c(N)ncnc32)OC1=O; assay: (§1) Rate of deamination in the presence of calf mucosal adenosine deaminase (ADA)
How it was run: (§2)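 Deamination rates followed with calf mucosal ADA (EC 3.5.4.4) in buffer solutions; Km and Vmax relative to adenosine as substrate; inhibition (Ki) assessed with adenosine as substrate.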

[2] = compound: COC1=C(OC)C(O)(CCn2cnc3c(N)ncnc32)OC1=O; assay: as §1; how it was run: as §2

B1: Adenosine deaminase (Bos taurus), P56658 (protein)
chain: MAQTPAFNKPKVELHVHLDGAIKPETILYYGRKRGIALPADTPEELQNIIGMDKPLSLPEFLAKFDYYMPAIAGCREAVKRIAYEFVEMKAKDGVVYVEVRYSPHLLANSKVEPIPWNQAEGDLTPDEVVSLVNQGLQEGERDFGVKVRSILCCMRHQPSWSSEVVELCKKYREQTVVAIDLAGDETIEGSSLFPGHVKAYAEAVKSGVHRTVHAGEVGSANVVKEAVDTLKTERLGHGYHTLEDATLYNRLRQENMHFEVCPWSSYLTGAWKPDTEHPVVRFKNDQVNYSLNTDDPLIFKSTLDTDYQMTKNEMGFTEEEFKRLNINAAKSSFLPEDEKKELLDLLYKAYGMPSPASAEQCL
- Km [1]: 266 µM
- Km [2]: > 800 µM
